Here are results for 1 compound from ChEMBL document CHEMBL4251751 (J Med Chem, 2018).

≈ marks a conversion by molar mass, not a printed value. Calls of active or inactive are those of the source. The calls are words filed in the database; no cut-off is given here.

Data set [1] deals with T1, Peroxisome proliferator-activated receptor gamma (Mus musculus) (UniProt P37238).
T1 sequence (whole entry): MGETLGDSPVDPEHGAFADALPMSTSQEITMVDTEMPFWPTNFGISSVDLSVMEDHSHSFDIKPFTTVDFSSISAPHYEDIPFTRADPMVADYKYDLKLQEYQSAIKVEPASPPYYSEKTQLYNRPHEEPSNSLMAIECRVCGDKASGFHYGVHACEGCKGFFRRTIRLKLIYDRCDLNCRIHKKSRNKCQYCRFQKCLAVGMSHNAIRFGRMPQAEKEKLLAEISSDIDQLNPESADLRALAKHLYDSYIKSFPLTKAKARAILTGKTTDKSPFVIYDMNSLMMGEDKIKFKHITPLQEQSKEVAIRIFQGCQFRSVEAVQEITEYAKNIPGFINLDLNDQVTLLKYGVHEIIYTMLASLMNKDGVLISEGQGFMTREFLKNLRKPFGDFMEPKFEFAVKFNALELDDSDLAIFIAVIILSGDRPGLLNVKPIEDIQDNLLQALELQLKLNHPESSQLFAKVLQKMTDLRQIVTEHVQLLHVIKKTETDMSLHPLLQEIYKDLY
Kind of data set: Agonist activity at PPARgamma in mouse 3T3-L1 cells assessed as increase in CPT1A mRNA expression at 1 uM after 15 days by quantitative real-time PCR method. Format: cell-based. Background: Real-time PCR tracks product formation cycle by cycle.

A short description of data set [2]: Aqueous solubility of the compound at 5 mg after 24 hrs by HPLC analysis. Type of data set: physicochemical. Particulars: water.
The test system of data set [3] is Mus musculus. Kind of data set: Time at which plasma concentration stays above in-vitro IC50 for sEH in C57BL/6JRj mouse at 10 mg/kg, po by LC-MS/MS analysis. Format: ADME, organism-based. Particulars: in vivo. The essentials: (§1)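 Four healthy wild-type male C57Bl6/J mice received a single oral dose of 10 mg/kg. Plasma concentrations were followed over time to give uptake, bioavailability and terminal half-life. Results are mean±SEM, n=4.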

The nature of data set [4]: Lipophilicity, log D of the compound at 30 uM at pH 7.4 by HPLC method. Type of data set: physicochemical. Particulars: buffer.
Data set [5] has as its target T2, Cysteinyl leukotriene receptor 1 (Homo sapiens, UniProt Q9Y271).
T2 sequence (Q9Y271 whole entry): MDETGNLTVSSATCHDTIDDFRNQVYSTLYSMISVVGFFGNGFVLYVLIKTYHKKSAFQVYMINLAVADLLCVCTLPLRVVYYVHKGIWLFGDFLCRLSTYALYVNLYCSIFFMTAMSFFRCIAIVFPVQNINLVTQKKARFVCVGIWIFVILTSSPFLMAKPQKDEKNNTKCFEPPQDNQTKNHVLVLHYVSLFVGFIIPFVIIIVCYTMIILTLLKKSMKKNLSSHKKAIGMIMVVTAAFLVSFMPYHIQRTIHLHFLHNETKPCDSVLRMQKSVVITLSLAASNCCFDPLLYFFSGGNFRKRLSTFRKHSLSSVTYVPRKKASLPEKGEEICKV
Kind of data set: Antagonist potency at human CysLT1R expressed in African green monkey COS7 cells assessed as inhibition of LTD4-induced Ca2+ levels after 60 mins by fura-2/AM-fluorescence based spectrofluorimetry. Particulars: read-out: pA2 (converted). Format: functional, cell-based.

The nature of data set [6]: Metabolic stability in Sprague-Dawley rat liver microsomes assessed as compound remaining at 10 uM in presence of NADPH regenerating system after 4 hrs by HPLC analysis. Type of data set: ADME, microsome. Particulars: read-out: Stability. For orientation: Microsomes from liver hold many membrane-bound enzymes, among them those of drug oxidation.
In data set [7] the test system is Mus musculus. Kind of data set: Drug uptake in C57BL/6JRj mouse at 10 mg/kg, po by LC-MS/MS analysis. Format: ADME, organism-based. Particulars: in vivo. The essentials:
as §1

A further data set concerns HepG2. Kind of data set: Cytotoxicity against human HepG2 cells at 1 to 100 uM after 48 hrs by WST assay. Particulars: hepg2, 48 h. Type of data set: cell-based.
Data set [8] deals with T3, Nuclear receptor subfamily 1 group I member 3 (Homo sapiens, UniProt Q14994).
T3 sequence (Q14994 whole entry): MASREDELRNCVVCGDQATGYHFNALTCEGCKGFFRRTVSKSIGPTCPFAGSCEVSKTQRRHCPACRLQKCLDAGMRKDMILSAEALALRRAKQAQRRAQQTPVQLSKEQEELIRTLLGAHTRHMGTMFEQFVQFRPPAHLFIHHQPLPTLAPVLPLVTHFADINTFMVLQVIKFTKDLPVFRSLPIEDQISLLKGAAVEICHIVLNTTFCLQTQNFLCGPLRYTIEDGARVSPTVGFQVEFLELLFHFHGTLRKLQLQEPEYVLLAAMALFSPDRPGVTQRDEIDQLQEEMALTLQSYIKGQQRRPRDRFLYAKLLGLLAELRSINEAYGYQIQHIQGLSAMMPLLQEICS
Kind of data set: Agonist activity at human CAR LBD expressed HEK293T cells at 10 uM after 12 to 14 hrs by dual-glo luciferase reporter gene assay. Format: ADME. For orientation: A reporter such as luciferase makes a cellular process visible.

For data set [9], the system named is Mus musculus. Kind of data set: Time at which plasma concentration stays above in-vitro EC50 for partial agonist activity at PPARgamma in C57BL/6JRj mouse at 10 mg/kg, po by LC-MS/MS analysis. Type of data set: organism-based. Particulars: in vivo. The essentials: as §1
In data set [10] the test system is Mus musculus. Kind of data set: Time at which plasma concentration stays above in-vitro pA2 for CysLT1 in C57BL/6JRj mouse at 10 mg/kg, po by LC-MS/MS analysis. Format: ADME, organism-based. Particulars: in vivo. The essentials: as §1
In data set [11] the test system is Mus musculus. Kind of data set: Anti-inflammatory activity in zymosan-induced paw edema C57BL/6N mouse model assessed as reduction in paw edema at 10 mg/kg, po via gavage pretreated for 30 mins followed by zymosan injection and measured after 24 hrs post zymosan injection by plethysmometry. Format: functional, organism-based. The method in brief:
(§2)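 Zymosan was injected intraplantar into one hindpaw of C57BL/6N mice. Test compound or vehicle was given orally at 10 mg/kg 30 min beforehand. Paw edema was measured by plethysmometry at 8 h and 24 h after zymosan, with the contralateral hindpaw as a control.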

Data set [12] deals with T4, Peroxisome proliferator-activated receptor gamma (Mus musculus, UniProt P37238).
T4 sequence (P37238 whole entry): T1 sequence (whole entry)
Kind of data set: Agonist activity at PPARgamma in mouse 3T3-L1 cells assessed as induction of adipocyte differentiation at 0.3 to 3 uM after 15 days by Oil Red O staining-based assay. Type of data set: cell-based. Particulars: 3t3-l1, 360 h.

For data set [13], the system named is Mus musculus. Kind of data set: Anti-inflammatory activity in zymosan-induced paw edema C57BL/6N mouse model assessed as reduction in paw edema at 10 mg/kg, po via gavage pretreated for 30 mins followed by zymosan injection and measured after 8 hrs post zymosan injection by plethysmometry. Type of data set: functional, organism-based. The method in brief:
as §2

A short description of data set [14]: Elimination half life in C57BL/6JRj mouse at 10 mg/kg, po by LC-MS/MS analysis. Format: ADME, organism-based. Particulars: in vivo, read-out: beta t1/2 (converted). The method in brief:
as §1

For data set [15], the system named is Mus musculus. Kind of data set: Activation of PPARgamma in C57BL/6JRj mouse assessed as up-regulation of CD36 expression at 10 mg/kg, po administered as single dose measured at 8 hrs post dose relative to untreated control. Type of data set: functional, organism-based. The method in brief: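 Healthy wild-type male C57BL6/J mice were dosed orally at 10 mg/kg or with vehicle. Hepatic transcription of the PPARγ target gene CD36 was assessed in liver against vehicle-treated animals. Mean±SEM, n(vehicle)=2, n(treated)=4.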

Data set [16] has as its target T4, Peroxisome proliferator-activated receptor gamma. Kind of data set: Agonist activity at PPARgamma in mouse 3T3-L1 cells assessed as increase in CD36 mRNA expression at 1 uM after 15 days by quantitative real-time PCR method. Format: cell-based. Particulars: 3t3-l1, 360 h.

Turning to `COc1cc(C(=O)NS(=O)(=O)c2ccccc2)ccc1Cc1cn(C)c2ccc(NC(=O)NC3CCCCC3)cc12`, the outcome (in [1]; with Mus musculus [13]) was inactive. In addition, in [2], the concentration in solution (solubility at 24 h) was 2.1 µg/mL (≈ 3.65 µM). Also, the figures for the Time with Mus musculus [3], in the data set on Mus musculus [9] and in the data set with Mus musculus [10] were 8 h, 4 h and 8 h, respectively. Also, the log distribution coefficient (logD) at 30 µM in data set [4] came to 1.7. Moreover, the Kb in [5] was 2 nM. For the same compound, the remaining at 4 h, 10 µM in data set [6] was 65%. Moreover, in the data set with Mus musculus [7], the Drug uptake result is listed as “Active”. For the same compound, the Activity entry was “Non-Toxic” with HepG2, “Not Active” in data set [8], “Not Active” in data set [12] and “Not Active” in data set [16]. In addition, the result in the data set on Mus musculus [11] and with Mus musculus [15] was Active. For the same compound, the half-life in data set [14] was 1.9 h.

One may read the solubility as the dissolved amount per volume that the medium holds. The logD is lipophilicity at a set pH, counting ionised and neutral species.
